Experimental findings from ChEMBL document CHEMBL1135768, “Design, synthesis, and SAR of tachykinin antagonists: modulation of balance in NK(1)/NK(2) receptor antagonist activity” (J Med Chem, 2002) are described below.

The target in one series is T1, Neuromedin-K receptor (Homo sapiens, UniProt P29371).
T1 sequence (P29371 whole entry): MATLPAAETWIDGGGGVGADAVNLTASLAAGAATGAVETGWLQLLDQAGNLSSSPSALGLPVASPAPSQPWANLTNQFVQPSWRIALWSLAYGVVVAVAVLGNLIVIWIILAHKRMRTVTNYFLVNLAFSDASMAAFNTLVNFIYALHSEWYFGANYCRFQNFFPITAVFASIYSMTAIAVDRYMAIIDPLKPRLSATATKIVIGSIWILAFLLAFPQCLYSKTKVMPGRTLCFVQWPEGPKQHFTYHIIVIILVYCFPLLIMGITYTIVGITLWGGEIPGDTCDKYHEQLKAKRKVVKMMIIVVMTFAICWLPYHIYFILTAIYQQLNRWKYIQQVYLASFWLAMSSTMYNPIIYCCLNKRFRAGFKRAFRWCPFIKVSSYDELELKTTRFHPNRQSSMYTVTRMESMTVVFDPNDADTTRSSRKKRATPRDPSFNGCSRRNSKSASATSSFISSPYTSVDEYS
In words: Inhibition of binding of [125I]MPNI to human Tachykinin receptor 3 (NK3) expressed in mouse erythroleukemia cells. Format: cell-based.

For the next series, the target named is Substance-P receptor (Homo sapiens, UniProt P25103). Kind of series: Inhibition of binding of [3H]SP to Tachykinin receptor 1 of human tachykinin receptor expressed in mouse erythroleukemia cells. Format: cell-based.
Series [1] concerns the target T2, Substance-K receptor (Cavia porcellus) (UniProt Q64077).
T2 sequence (whole entry): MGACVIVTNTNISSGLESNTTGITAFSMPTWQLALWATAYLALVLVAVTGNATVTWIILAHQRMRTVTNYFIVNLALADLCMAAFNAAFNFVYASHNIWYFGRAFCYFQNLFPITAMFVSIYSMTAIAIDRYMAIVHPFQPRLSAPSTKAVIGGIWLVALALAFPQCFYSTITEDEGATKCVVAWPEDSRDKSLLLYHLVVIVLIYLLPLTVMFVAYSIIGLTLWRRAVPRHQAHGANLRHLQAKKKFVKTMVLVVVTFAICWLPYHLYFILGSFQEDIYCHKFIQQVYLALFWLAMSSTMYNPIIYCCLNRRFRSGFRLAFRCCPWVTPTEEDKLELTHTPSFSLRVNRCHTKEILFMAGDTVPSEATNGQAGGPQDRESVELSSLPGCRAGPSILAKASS
In words: In vivo potency as dose ratio (ED50 ratio for Tachykinin receptor 2 (NK2) in presence and absence of antagonist) in guinea pig PMM after oral administration at a dose 30 uM/Kg.

The target of series [2] is T3, Substance-K receptor (Oryctolagus cuniculus) (UniProt P79218).
T3 sequence (whole entry): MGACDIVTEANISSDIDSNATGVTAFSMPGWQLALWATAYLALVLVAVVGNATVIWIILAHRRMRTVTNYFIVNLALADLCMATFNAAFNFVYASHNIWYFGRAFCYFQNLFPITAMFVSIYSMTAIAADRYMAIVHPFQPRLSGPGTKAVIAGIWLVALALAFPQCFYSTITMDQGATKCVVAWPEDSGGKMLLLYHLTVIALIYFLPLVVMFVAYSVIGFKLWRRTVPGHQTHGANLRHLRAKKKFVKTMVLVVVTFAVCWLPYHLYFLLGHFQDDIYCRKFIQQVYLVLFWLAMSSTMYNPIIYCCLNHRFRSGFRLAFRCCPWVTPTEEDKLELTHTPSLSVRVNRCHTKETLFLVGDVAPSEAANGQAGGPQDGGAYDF
In words: Tested for the binding affinity towards tachykinin receptor 2 (NK2) in rabbit pulmonary artery tissue.

Series [3] has as its target T2, Substance-K receptor (Cavia porcellus). Kind of series: In vivo binding affinity towards Tachykinin receptor 2 (NK2) receptor after oral administration in presence of agonist BANK in guinea pig pulmonary tissue in pulmonary mechanics assay.
Series [4] has the same target. In words: In vivo potency as dose ratio (ED50 ratio for Tachykinin receptor 2 (NK2) in presence and absence of antagonist) in guinea pig PMM after intravenous administration at a dose 10 uM/Kg.
Series [5] concerns the target Substance-P receptor (Cavia porcellus) (UniProt P30547). Kind of series: In vivo binding affinity towards Tachykinin receptor 1 after oral administration in presence of agonist ASMSP in guinea pig pulmonary tissue in lung plasma extravation assay. It counts as organism-based. In a few lines:
(§1)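 Guinea pig lung plasma extravasation model. Antagonist dosed orally; NK1-selective agonist ASMSP challenge 2 h postdose. Single ED50 calculated from dose response in three to six animals per dose over 4–5 dose levels, doses staggered across several days.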

Series [6] shares this target. Kind of series: In vivo potency as dose ratio (ED50 ratio for Tachykinin receptor 1 in presence and absence of antagonist) in guinea pig PMM after oral administration at a dose 30 uM/Kg.
Series [7] has the same target. In words: In vivo potency as dose ratio (ED50 ratio for Tachykinin receptor 1 in presence and absence of antagonist) in guinea pig PMM after intravenous administration at a dose 10 uM/Kg.
Series [8] deals with Substance-P receptor (Oryctolagus cuniculus). Kind of series: Tested for the binding affinity towards tachykinin receptor 1 (NK1) in rabbit pulmonary artery tissue.
Series [9] deals with T4, Substance-K receptor (Homo sapiens, UniProt P21452).
T4 sequence (P21452 whole entry): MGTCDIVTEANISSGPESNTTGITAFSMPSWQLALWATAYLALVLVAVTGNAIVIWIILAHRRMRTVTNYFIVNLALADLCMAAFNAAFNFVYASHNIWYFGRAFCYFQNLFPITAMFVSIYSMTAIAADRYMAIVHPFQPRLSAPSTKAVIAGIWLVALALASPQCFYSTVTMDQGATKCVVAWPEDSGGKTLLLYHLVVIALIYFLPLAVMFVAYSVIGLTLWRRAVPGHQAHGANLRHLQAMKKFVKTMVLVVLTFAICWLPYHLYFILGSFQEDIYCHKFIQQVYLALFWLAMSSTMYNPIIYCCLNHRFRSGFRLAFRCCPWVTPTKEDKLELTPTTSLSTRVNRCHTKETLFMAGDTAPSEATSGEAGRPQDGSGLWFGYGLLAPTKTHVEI
Kind of series: Inhibition of binding of [3H]NKA to human Tachykinin receptor 2 (NK2) expressed in mouse erythroleukemia cells. It counts as cell-based.

A short description of series [10]: Bioavailability in rat (dose 1-10 uM/kg i.v.). The following applies: in vivo, iv. Format: ADME, organism-based. In short, it runs like this: (§2)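 Compound given to rat (n = 3) or dog (n = 1) by iv bolus at 1–10 μmol/kg, or orally at 10–100 μmol/kg, as a solution in 75% poly(ethylene glycol) 400 in normal saline.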
Series [11] can be described thus: Bioavailability in dog (dose 1-10 uM/kg i.v.). Format: ADME, organism-based, Canis lupus familiaris. The following applies: in vivo, iv. In short, it runs like this:
as §2

The target of series [12] is T4, Substance-K receptor. Kind of series: Inhibition of binding of [3H]NKA to human Tachykinin receptor 2 (NK2) in mouse erythroleukemia cells.
For series [13], the target named is T2, Substance-K receptor (Cavia porcellus). Kind of series: In vivo binding affinity towards Tachykinin receptor 2 (NK2) after oral administration in presence of agonist BANK in guinea pig pulmonary tissue in pulmonary mechanics assay.
Series [14] shares this target. In words: Effective dose concentration required for In vivo binding affinity towards Tachykinin receptor 2 (NK2) receptor after oral administration in presence of agonist BANK in guinea pig pulmonary tissue in pulmonary mechanics assay.
For series [15], the target named is Substance-P receptor (Cavia porcellus) (UniProt P30547). Kind of series: Effective dose concentration required for In vivo binding affinity towards Tachykinin receptor 1 after oral administration in presence of agonist ASMSP in guinea pig pulmonary tissue in lung plasma extravation assay. It counts as organism-based. In short, it runs like this:
as §1

Substance-P receptor, sequence (P25103 whole entry): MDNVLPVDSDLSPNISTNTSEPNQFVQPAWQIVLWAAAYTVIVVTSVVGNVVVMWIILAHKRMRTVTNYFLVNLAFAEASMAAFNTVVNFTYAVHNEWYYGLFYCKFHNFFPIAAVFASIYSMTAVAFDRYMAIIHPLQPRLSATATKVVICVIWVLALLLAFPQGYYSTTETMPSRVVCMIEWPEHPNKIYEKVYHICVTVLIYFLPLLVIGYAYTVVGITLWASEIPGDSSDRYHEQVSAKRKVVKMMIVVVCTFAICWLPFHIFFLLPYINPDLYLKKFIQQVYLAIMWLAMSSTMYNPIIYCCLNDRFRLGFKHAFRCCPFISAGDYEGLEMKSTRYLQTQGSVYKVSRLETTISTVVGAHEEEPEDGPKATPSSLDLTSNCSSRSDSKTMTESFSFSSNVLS
Substance-P receptor (Cavia porcellus), sequence (P30547 whole entry): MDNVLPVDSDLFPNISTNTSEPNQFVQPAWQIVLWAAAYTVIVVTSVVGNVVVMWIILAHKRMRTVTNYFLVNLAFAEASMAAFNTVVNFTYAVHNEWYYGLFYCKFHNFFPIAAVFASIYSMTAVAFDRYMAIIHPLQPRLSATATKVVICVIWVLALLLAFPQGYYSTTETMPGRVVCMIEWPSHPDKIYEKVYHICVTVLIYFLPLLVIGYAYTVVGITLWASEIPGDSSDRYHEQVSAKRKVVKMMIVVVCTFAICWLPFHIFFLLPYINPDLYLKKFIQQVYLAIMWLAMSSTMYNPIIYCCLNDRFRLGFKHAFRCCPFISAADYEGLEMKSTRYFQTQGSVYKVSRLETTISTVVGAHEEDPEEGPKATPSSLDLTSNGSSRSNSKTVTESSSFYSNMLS

Broadly, the Ki is the dissociation constant of the complex between target and ligand, obtained from inhibition or displacement. Low readings indicate tighter binding, high ones weaker binding. As a reminder, the pKB is −log10 of the KB, conventionally taken in molar units. High values mean a small KB, low ones a large KB. By ED50 is commonly meant the dose that gives a 50% effect, or the effect in half of the subjects. On to `CNC(=O)C1(N2CCCCC2=O)CCN(CC[C@H](CN(C)C(=O)c2c(OC)c(C#N)cc3ccccc23)c2ccc(Cl)c(Cl)c2)CC1`, for which the Ki on Neuromedin-K receptor turned out to be 9.4 nM; at Substance-P receptor, 0.27 nM; at Substance-K receptor [9], 35 nM. The dose ratio in [1] was found to be 49; in [4], 155; in series [6], 50; in series [7] it was 384. Moreover, the values for the negative-log KB (pKB) in [2] and in series [8] were 8.2 and 8.7, respectively. In addition, the figures for the ED50 in series [3] and in [5] were 9.3 µmol/kg and 0.5 µmol/kg, respectively.
Broadly, the bioavailability is dose-corrected exposure relative to a reference, in per cent. Regarding `COc1ccc(C2CCN(CC[C@H](CN(C)C(=O)c3cc(C#N)cc4ccccc34)c3ccc(Cl)c(Cl)c3)CC2)c([S@+](C)[O-])c1`, the Ki at Neuromedin-K receptor was found to be 39 nM; on Substance-P receptor it was 0.14 nM; on Substance-K receptor [12], 0.34 nM. Besides, in series [2], the pKB was 8.7. For the same molecule, the values for the ED50 in [5] and in series [13] were 1 µmol/kg and 3 µmol/kg, respectively. Further, the values for the bioavailability in [10] and in series [11] were 7% and 18%, respectively.
With `COc1c(C#N)cc2ccccc2c1C(=O)N(C)C[C@@H](CCN1CCC(c2ccccc2[S@+](C)[O-])CC1)c1ccc(Cl)c(Cl)c1`, the Ki at Neuromedin-K receptor stood at 220 nM; at Substance-P receptor it was 0.17 nM; at Substance-K receptor [9], 67 nM. The dose ratio in series [1] was 2; in series [4], 14; in series [6], 610. In series [5], the ED50 is 0.07 µmol/kg. For the same molecule, the bioavailability in [10] was determined as 12%; in [11], 51%.
In the case of `CN(C[C@@H](CCN1CCC(c2ccccc2[S@+](C)[O-])CC1)c1ccc(Cl)c(Cl)c1)C(=O)c1cc(C#N)cc2ccccc12`, the Ki at Substance-P receptor came to 0.12 nM; at Substance-K receptor [9], 0.64 nM. For the same molecule, the ED50 was found to be 13 µmol/kg in series [14] and 0.6 µmol/kg in [15]. Besides, in series [2], the pKB amounted to 8.26. Also, the bioavailability in series [10] came out at 9%; in series [11], 18%.
On to `COc1c(C#N)cc2ccccc2c1C(=O)N(C)C[C@@H](CCN1CCC(N2CCCNC2=O)CC1)c1ccc(Cl)c(Cl)c1`, for which the figures for the negative-log KB (pKB) in series [2] and in [8] were 7.92 and 8.45, respectively.
As for `CN(C[C@@H](CCN1CCC(c2ccc(Br)cc2[S@+](C)[O-])CC1)c1ccc(Cl)c(Cl)c1)C(=O)c1cc(C#N)cc2ccccc12`, the pKB in series [2] came out at 8.12; in series [8], 8. Besides, the dose ratio in [4] is 30; in series [7] it was 11.
For the molecule `CNC(=O)C1(N2CCCCC2=O)CCN(CC[C@H](CN(C)C(=O)c2cc(C#N)cc3ccccc23)c2ccc(Cl)c(Cl)c2)CC1`, the pKB came out at 8.44 in [2] and 7.33 in series [8].
With `CN(C[C@@H](CCN1CCC(c2ccc(F)cc2[S@+](C)[O-])CC1)c1ccc(Cl)c(Cl)c1)C(=O)c1cc(C#N)cc2ccccc12`, the dose ratio in [1] turned out to be 5; in series [4], 153; in series [6], 4; in series [7], 126. The values for the pKB in series [2] and in series [8] were 8.38 and 8.01, respectively.
On to `CN(C[C@@H](CCN1CCC(c2ccc(C(=O)O)cc2[S+](C)[O-])CC1)c1ccc(Cl)c(Cl)c1)C(=O)c1cc(C#N)cc2ccccc12` (mixture of isomers), for which the pKB came to 6.38 in series [2] and 7.87 in [8].
In the case of `CCN1C(=O)c2ccccc2[C@H]1[C@@H](CCN1CCC(c2ccccc2[S@+](C)[O-])CC1)c1ccc(Cl)c(Cl)c1`, the inhibitory constant (Ki) at Neuromedin-K receptor stood at 9190 nM; at Substance-K receptor [9], 0.92 nM.
On to `COC(=O)c1ccc(C2CCN(CC[C@H](CN(C)C(=O)c3c(OC)c(C#N)cc4ccccc34)c3ccc(Cl)c(Cl)c3)CC2)c([S+](C)[O-])c1` (stereo partly specified), for which the pKB in [2] is less than 7; in series [8], 8.85.
As to `COC(=O)c1ccc(C2CCN(CC[C@H](CN(C)C(=O)c3cc(C#N)cc4ccccc34)c3ccc(Cl)c(Cl)c3)CC2)c([S+](C)[O-])c1` (mixture of isomers), the pKB was determined as 6.84 in series [2] and 7.92 in series [8].
On the same counts, the results for `CN(C[C@@H](CCN1CCC(c2ccccc2[S@+](C)[O-])CC1)c1ccc(Cl)c(Cl)c1)C(=O)c1cc(C#N)cc2cc(C#N)ccc12` are 6.42 and 7.77.
On the same counts, the results for `CNC(=O)C1(N2CCOCC2=O)CCN(CC[C@H](CN(C)C(=O)c2cc(C#N)cc3ccccc23)c2ccc(Cl)c(Cl)c2)CC1` are 7.81 and 7.51.
